Data on five compounds can be found in ChEMBL document CHEMBL1147229, “Isolation and characterization of new epothilone analogues from recombinant Myxococcus xanthus fermentations” (J Nat Prod, 2003).

What all share (assay type): functional, cell-based
Assay [1] is described as follows: Cytotoxicity against human NCI/ADR cells after 3 days by SRB assay. Particulars: NCI/ADR-RES, 72 h. Summed up: (§1)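 Cells kept in RPMI-1640 with 2 mM L-glutamine, 25 mM HEPES and 10% FBS at 37 °C, 5% CO2. Seeding per well: MCF-7 5000, NCI/ADR 7500, NCI-H460 5000, SF-268 7500; 24 h adherence. Compound at 0.001 to 1000 nM, triplicate wells, 3 days. TCA fixation 1 h at 4 °C, 0.2% SRB 20 min, bound dye extracted in 10 mM Tris, absorbance at 515 nm.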
For orientation: In SRB staining, fixed cells bind dye roughly in proportion to their protein.

Another assay has as its system SF-268. The experiment in a line: Cytotoxicity against human SF268 cells after 3 days by SRB assay. Particulars: SF-268, 72 h. The method, boiled down: as §1
A further assay relates to NCI-H460. The experiment in a line: Cytotoxicity against human NCI-H460 cells after 3 days by SRB assay. Particulars: NCI-H460, 72 h. The method, boiled down:
as §1

For another assay, the system named is MCF7. The experiment in a line: Cytotoxicity against human MCF7 cells after 3 days by SRB assay. Particulars: MCF7, 72 h. The method, boiled down: as §1

Where only a bound is given, the exact number is not on record here.

With `CC1=C/C[C@@H](/C(C)=C/c2csc(C)n2)OC(=O)C[C@H](O)C(C)(C)C(=O)[C@H](C)[C@@H](O)[C@@H](C)C\C=C\1`, the IC50 was 250 nM in assay [1], 92 nM in the assay on SF-268, 47 nM in the assay on NCI-H460 and 47 nM with MCF7.
On to `CC1=C/C[C@@H](/C(C)=C/c2csc(C)n2)OC(=O)C[C@H](O)C(C)C(=O)[C@H](C)[C@@H](O)[C@@H](C)C\C=C\1` (stereo not given in full), for which the IC50 in assay [1] worked out at 395 nM; in the assay with SF-268, 390 nM; in the assay with NCI-H460, 345 nM; in the assay with MCF7, 250 nM.
The like results for `C/C1=C/C[C@@H](/C(C)=C/c2csc(C)n2)OC(=O)C[C@H](O)C(C)(C)C(=O)[C@H](C)[C@@H](O)[C@@H](C)C(=O)CC1` were, in that order, more than 1000 nM, more than 1000 nM, more than 1000 nM and 500 nM.
The like results for `C/C(=C\c1csc(C)n1)[C@@H]1C/C=C\CCC[C@H](C)[C@H](O)[C@@H](C)C(=O)C(C)(C)[C@@H](O)CC(=O)O1` [EPOTHILONE C] were, in that order, 310 nM, 340 nM, 280 nM and 97 nM.
`C/C1=C/C[C@@H](/C(C)=C/c2csc(C)n2)OC(=O)C[C@H](O)C(C)(C)C(=O)[C@H](C)[C@@H](O)[C@@H](C)CCC1` [EPOTHILONE D]: the IC50 turned out to be 44 nM in assay [1], 18 nM in the assay with SF-268, 30 nM with NCI-H460 and 16 nM in the assay with MCF7.

As usually defined, the IC50 is the concentration that inhibits the measured activity by half. High values mean a need for much substance, low ones inhibition by little substance.
